Measurements from ChEMBL document CHEMBL5712901, “DOT1L inhibition blocks multiple myeloma cell proliferation by suppressing IRF4-MYC signaling” (2019).
Active and inactive are the calls of the source. The rule behind the calls is not given here.

Tests used:
RPMI-8226 [1] = assay: Upregulation of CCR2 gene in human RPMI-8226 cells at 1 uM for 6 days by; type: functional, cell-based; conditions: time 6.0 day
RPMI-8226 [2] = assay: Upregulation of MYOF gene in human RPMI-8226 cells at 1 uM for 6 days by; type: functional, cell-based; conditions: time 6.0 day
RPMI-8226 [3] = assay: Upregulation of PTPN13 gene in human RPMI-8226 cells at 1 uM for 6 days by; type: functional, cell-based; conditions: time 6.0 day
RPMI-8226 [4] = assay: Upregulation of SOAT2 gene in human RPMI-8226 cells at 1 uM for 6 days by; type: functional, cell-based; conditions: time 6.0 day
RPMI-8226 [5] = assay: Upregulation of ACOT11 gene in human RPMI-8226 cells at 1 uM for 6 days by; type: functional, cell-based; conditions: time 6.0 day
RPMI-8226 [6] = assay: Upregulation of XKR3 gene in human RPMI-8226 cells at 1 uM for 6 days by; type: functional, cell-based; conditions: time 6.0 day
MM1.S [7] = assay: Upregulation of RORC gene in human MM1.S cells at 1 uM for 6 days by; type: functional, cell-based; conditions: time 6.0 day
RPMI-8226 [8] = assay: Upregulation of GLYATL1 gene in human RPMI-8226 cells at 1 uM for 6 days by; type: functional, cell-based; conditions: time 6.0 day
How it was run: (§1)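 Human myeloma lines RPMI-8226 and MM.1S exposed to 1 μM DOT1L inhibitor, or DMSO, for 6 days. Whole-genome expression profiled on gene expression microarray.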

U-266 = assay: Upregulation of DOT1L in human U-266 cells by qRT-PCR analysis; type: functional, cell-based
How it was run: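 Basal DOT1L transcript in untreated myeloma cell lines measured by qRT-PCR, normalized to ACTB; mean of 3 replicates with SEM.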

MM1.S [9] = assay: Upregulation of FBXO2 gene in human MM1.S cells at 1 uM for 6 days by; type: functional, cell-based; conditions: time 6.0 day; how it was run: as §1
RPMI-8226 [10] = assay: Upregulation of RORC gene in human RPMI-8226 cells at 1 uM for 6 days by; type: functional, cell-based; conditions: time 6.0 day
RPMI-8226 [11] = assay: Upregulation of HLA-DRB1 gene in human RPMI-8226 cells at 1 uM for 6 days by; type: functional, cell-based; conditions: time 6.0 day
RPMI-8226 [12] = assay: Upregulation of GNAI1 gene in human RPMI-8226 cells at 1 uM for 6 days by; type: functional, cell-based; conditions: time 6.0 day; how it was run: as §1
RPMI-8226 [13] = assay: Upregulation of FNBP1 gene in human RPMI-8226 cells at 1 uM for 6 days by; type: functional, cell-based; conditions: time 6.0 day
MM1.S [14] = assay: Upregulation of SAP30L gene in human MM1.S cells at 1 uM for 6 days by; type: functional, cell-based; conditions: time 6.0 day
RPMI-8226 [15] = assay: Upregulation of CTSH gene in human RPMI-8226 cells at 1 uM for 6 days by; type: functional, cell-based; conditions: time 6.0 day; how it was run: as §1
MM1.S [16] = assay: Upregulation of ALPK1 gene in human MM1.S cells at 1 uM for 6 days by; type: functional, cell-based; conditions: time 6.0 day
MM1.S [17] = assay: Upregulation of EMILIN2 gene in human MM1.S cells at 1 uM for 6 days by; type: functional, cell-based; conditions: time 6.0 day; how it was run: as §1
MM1.S [18] = assay: Upregulation of CAPN2 gene in human MM1.S cells at 1 uM for 6 days by; type: functional, cell-based; conditions: time 6.0 day
MM1.S [19] = assay: Upregulation of CXCL12 gene in human MM1.S cells at 1 uM for 6 days by; type: functional, cell-based; conditions: time 6.0 day; how it was run: as §1
RPMI-8226 [20] = assay: Upregulation of ZNF75D gene in human RPMI-8226 cells at 1 uM for 6 days by; type: functional, cell-based; conditions: time 6.0 day
RPMI-8226 [21] = assay: Upregulation of MYO1F gene in human RPMI-8226 cells at 1 uM for 6 days by; type: functional, cell-based; conditions: time 6.0 day
RPMI-8226 [22] = assay: Upregulation of FBXO2 gene in human RPMI-8226 cells at 1 uM for 6 days by; type: functional, cell-based; conditions: time 6.0 day; how it was run: as §1
RPMI-8226 [23] = assay: Upregulation of FCGR2B gene in human RPMI-8226 cells at 1 uM for 6 days by; type: functional, cell-based; conditions: time 6.0 day; how it was run: as §1
MM1.S [24] = assay: Upregulation of PRRT2 gene in human MM1.S cells at 1 uM for 6 days by; type: functional, cell-based; conditions: time 6.0 day
RPMI-8226 [25] = assay: Upregulation of PPP1R1C gene in human RPMI-8226 cells at 1 uM for 6 days by; type: functional, cell-based; conditions: time 6.0 day
MM1.S [26] = assay: Upregulation of ENC1 gene in human MM1.S cells at 1 uM for 6 days by; type: functional, cell-based; conditions: time 6.0 day; how it was run: as §1
RPMI-8226 [27] = assay: Upregulation of IFITM3 gene in human RPMI-8226 cells at 1 uM for 6 days by; type: functional, cell-based; conditions: time 6.0 day
MM1.S [28] = assay: Upregulation of POPDC2 gene in human MM1.S cells at 1 uM for 6 days by; type: functional, cell-based; conditions: time 6.0 day
RPMI-8226 [29] = assay: Upregulation of PTPRD gene in human RPMI-8226 cells at 1 uM for 6 days by; type: functional, cell-based; conditions: time 6.0 day
RPMI-8226 [30] = assay: Upregulation of HLA-DQB1 gene in human RPMI-8226 cells at 1 uM for 6 days by; type: functional, cell-based; conditions: time 6.0 day
RPMI-8226 [31] = assay: Upregulation of CCDC74B gene in human RPMI-8226 cells at 1 uM for 6 days by; type: functional, cell-based; conditions: time 6.0 day
MM1.S [32] = assay: Upregulation of RAPGEF2 gene in human MM1.S cells at 1 uM for 6 days by; type: functional, cell-based; conditions: time 6.0 day
MM1.S [33] = assay: Upregulation of PARP8 gene in human MM1.S cells at 1 uM for 6 days by; type: functional, cell-based; conditions: time 6.0 day
MM1.S [34] = assay: Upregulation of MYOF gene in human MM1.S cells at 1 uM for 6 days by; type: functional, cell-based; conditions: time 6.0 day
MM1.S [35] = assay: Upregulation of SGK1 gene in human MM1.S cells at 1 uM for 6 days by; type: functional, cell-based; conditions: time 6.0 day
RPMI-8226 [36] = assay: Upregulation of LAMB3 gene in human RPMI-8226 cells at 1 uM for 6 days by; type: functional, cell-based; conditions: time 6.0 day
MM1.S [37] = assay: Upregulation of CXCL10 gene in human MM1.S cells at 1 uM for 6 days by; type: functional, cell-based; conditions: time 6.0 day; how it was run: as §1
MM1.S [38] = assay: Upregulation of IFITM3 gene in human MM1.S cells at 1 uM for 6 days by; type: functional, cell-based; conditions: time 6.0 day
MM1.S [39] = assay: Upregulation of SOAT2 gene in human MM1.S cells at 1 uM for 6 days by; type: functional, cell-based; conditions: time 6.0 day
RPMI-8226 [40] = assay: Upregulation of ISG15 gene in human RPMI-8226 cells at 1 uM for 6 days by; type: functional, cell-based; conditions: time 6.0 day
MM1.S [41] = assay: Upregulation of CMTM3 gene in human MM1.S cells at 1 uM for 6 days by; type: functional, cell-based; conditions: time 6.0 day; how it was run: as §1
RPMI-8226 [42] = assay: Upregulation of TP53I3 gene in human RPMI-8226 cells at 1 uM for 6 days by; type: functional, cell-based; conditions: time 6.0 day
RPMI-8226 [43] = assay: Upregulation of HLA-DPB1 gene in human RPMI-8226 cells at 1 uM for 6 days by; type: functional, cell-based; conditions: time 6.0 day
MM1.S [44] = assay: Upregulation of APH1B gene in human MM1.S cells at 1 uM for 6 days by; type: functional, cell-based; conditions: time 6.0 day
RPMI-8226 [45] = assay: Induction of apoptosis in human RPMI-8226 cells assessed as early apoptotic cells at 1 uM for 3 days by annexin-V based propidium iodide staining based flow cytometric analysis (reference value: 3.02%); type: functional; conditions: time 3 day
MM1.S [46] = assay: Induction of apoptosis in human MM1.S cells assessed as necrotic cells at 1 uM for 6 days by annexin-V based propidium iodide staining based flow cytometric analysis (reference value: 1.8%); type: functional; conditions: time 6 day
MM1.S [47] = assay: Induction of apoptosis in human MM1.S cells assessed as late apoptotic cells at 1 uM for 3 days by annexin-V based propidium iodide staining based flow cytometric analysis (reference value: 0.15%); type: functional; conditions: time 3 day
RPMI-8226 [48] = assay: Effect on human RPMI-8226 cells assessed as change in IRF4 mRNA level at 1 uM for 3 days by ChIP-qPCR analysis; type: functional, cell-based; conditions: time 3.0 day
How it was run: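 ChIP-qPCR for H3K79me2 at IRF4-MYC signaling genes after 1 μM inhibitor or DMSO for 3 days. Signal normalized to input DNA. An intergenic region 28 kb upstream of KLF2 served as negative control. Mean of 3 replications ± SEM.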

## CC(C)N(CCCNC(=O)Nc1ccc(C(C)(C)C)cc1)C[C@H]1O[C@@H](n2cc(Br)c3c(N)ncnc32)[C@H](O)[C@@H]1O
RPMI-8226 [1]
  Activity: Active
RPMI-8226 [2]
  Activity: Active
RPMI-8226 [3]
  Activity: Active
RPMI-8226 [4]
  Activity: Active
RPMI-8226 [5]
  Activity: Active
RPMI-8226 [6]
  Activity: Active
MM1.S [7]
  Activity: Active
RPMI-8226 [8]
  Activity: Active
U-266
  Activity: Active
MM1.S [9]
  Activity: Active
RPMI-8226 [10]
  Activity: Active
RPMI-8226 [11]
  Activity: Active
RPMI-8226 [12]
  Activity: Active
RPMI-8226 [13]
  Activity: Active
MM1.S [14]
  Activity: Active
RPMI-8226 [15]
  Activity: Active
MM1.S [16]
  Activity: Active
MM1.S [17]
  Activity: Active
MM1.S [18]
  Activity: Active
MM1.S [19]
  Activity: Active
RPMI-8226 [20]
  Activity: Active
RPMI-8226 [21]
  Activity: Active
RPMI-8226 [22]
  Activity: Active
RPMI-8226 [23]
  Activity: Active
MM1.S [24]
  Activity: Active
RPMI-8226 [25]
  Activity: Active
MM1.S [26]
  Activity: Active
RPMI-8226 [27]
  Activity: Active
MM1.S [28]
  Activity: Active
RPMI-8226 [29]
  Activity: Active
RPMI-8226 [30]
  Activity: Active
RPMI-8226 [31]
  Activity: Active
MM1.S [32]
  Activity: Active
MM1.S [33]
  Activity: Active
MM1.S [34]
  Activity: Active
MM1.S [35]
  Activity: Active
RPMI-8226 [36]
  Activity: Active
MM1.S [37]
  Activity: Active
MM1.S [38]
  Activity: Active
MM1.S [39]
  Activity: Active
RPMI-8226 [40]
  Activity: Active
MM1.S [41]
  Activity: Active
RPMI-8226 [42]
  Activity: Active
RPMI-8226 [43]
  Activity: Active
MM1.S [44]
  Activity: Active

## CC(C)N(C[C@H]1O[C@@H](n2cnc3c(N)ncnc32)[C@H](O)[C@@H]1O)[C@H]1C[C@@H](CCc2nc3cc(C(C)(C)C)ccc3[nH]2)C1 [PINOMETOSTAT]
RPMI-8226 [45]
  Activity: 7.39%
MM1.S [46]
  Activity: 2.47%
MM1.S [47]
  Activity: 0.083%
RPMI-8226 [48]
  Activity: Active
